Screening data as filed in PubChem.
A selection: hits, their analogues and other compounds. The true share with any hit is near 3.4%.
TAAR1 antag: human TAAR1 antagonists, primary screen, Fluo-8 calcium fluorescence, CHO RD-HGA16 cells. Trace amine-associated receptor 1 (Homo sapiens), Q96RJ0. inhibition, % at 3 µM. actives 1.5% (n = 360,000). antagonist. AID 624466, 2012;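 active = inhibition above a per-plate cutoff, the mean inhibition of test compounds on that plate plus 3 SD, cut at about 49% in these data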
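Assay system: CHO-derived RD-HGA16 cells stably expressing human TAAR1 plus Gα16. Timing: 140 s kinetic read after compound, 140 s after agonist. Technique: kinetic Fluo-8 calcium fluorescence measurement. Measure: % inhibition of agonist calcium response.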
TAAR1 agonist: human TAAR1 agonists, primary screen, Fluo-8 calcium fluorescence, CHO RD-HGA16 cells | AID 624467, 2012 | vehicle wells 0%, saturating PEA agonist 100% | activation, % at 3 µM | actives 0.99% (n = 360,000) | Trace amine-associated receptor 1 (Homo sapiens), Q96RJ0;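 active = activation above the mean activation of all test compounds in the run plus 3 SD, cut at about 38% in these data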
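Assay system – CHO-derived RD-HGA16 cells with stable Gα16 and human TAAR1 · Compound dosing – one-point dosing at 3 µM (nominal) · Incubation – 17-24 h seeding, 75 min 37 °C dye, 30 min RT · Measured by – kinetic Fluo-8 calcium fluorescence · Control set – DMSO vehicle as 0%, PEA at EC100 as 100% · Repeats – single well for each compound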
zfTRPN1 agonist: zebrafish TRPN1 channel agonists, primary screen, cell-based, HEK293, calcium fluorescence; activation, % at 3 µM; actives 0.18% (n = 220,000); HEK293 zebrafish TRPN1-YFP, Fluo-8 calcium fluorescence; 100% = response to 87 µM carbachol; transient receptor potential cation channel N1 (TRPN1/NompC), Danio rerio;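 active = activation above its plate's cutoff, the mean activation of test wells on that plate plus 3 SD, cut at about 19% in these data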
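System: zebrafish TRPN1-YFP in HEK293 cells / Dosing: 3 µM single point / Timing: dye loading 1 h at 37 °C, then 30 min room temperature / Signal: Fluo-8 calcium fluorescence, excitation 470-495 nm, emission 515-575 nm / Read-out basis: percent activation from peak over basal fluorescence ratio, control-normalized / Control set: high carbachol 87 µM, low DMSO alone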
LANA-H2B inh: blockers of LANA interaction with H2A/H2B – biochemical, FP readout, HTS, primary screen. Protein LANA1 (Human herpesvirus 8 type P (isolate GK18)), Q9QR71. cell-free LANA-H2A/H2B peptide, fluorescence polarization. inhibition, % (concentration not given with the values). actives 0.6% (n = 320,000). AID 2629, 2010; in the data active = inhibition mostly above about 10%, no sharp cut-off; inactive = mostly below about 6.7%
GPR7 antagonist: GPR7 receptor antagonists, primary screen, cell-based, fluorescence, single concentration; GPR7-expressing cells, fluorescence antagonist assay; Neuropeptides B/W receptor type 1 (Homo sapiens), P48145; AID 1861, 2009; inhibition, % at 4.4 µM; actives 1.1% (n = 290,000); in the data active = inhibition above about 16%, passing the limit was not always enough;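 also: cells stimulated with the agonist NPW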
TRPML3 ag: human TRPML3 channel agonists, primary screen, cell-based, HEK293 TRPML3-YFP, Fluo-8 calcium fluorescence, 3 µM; actives 0.29% (n = 220,000); Mucolipin-3 (Homo sapiens), Q8TDD5; AID 1448, 2008; 100% = the carbachol control signal; activation, % at 3 µM;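 active = activation above its plate's cutoff, the mean activation of the plate's test wells plus 3 SD, cut at about 12% in these data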
Target sequence (Q8TDD5 whole entry, looked up): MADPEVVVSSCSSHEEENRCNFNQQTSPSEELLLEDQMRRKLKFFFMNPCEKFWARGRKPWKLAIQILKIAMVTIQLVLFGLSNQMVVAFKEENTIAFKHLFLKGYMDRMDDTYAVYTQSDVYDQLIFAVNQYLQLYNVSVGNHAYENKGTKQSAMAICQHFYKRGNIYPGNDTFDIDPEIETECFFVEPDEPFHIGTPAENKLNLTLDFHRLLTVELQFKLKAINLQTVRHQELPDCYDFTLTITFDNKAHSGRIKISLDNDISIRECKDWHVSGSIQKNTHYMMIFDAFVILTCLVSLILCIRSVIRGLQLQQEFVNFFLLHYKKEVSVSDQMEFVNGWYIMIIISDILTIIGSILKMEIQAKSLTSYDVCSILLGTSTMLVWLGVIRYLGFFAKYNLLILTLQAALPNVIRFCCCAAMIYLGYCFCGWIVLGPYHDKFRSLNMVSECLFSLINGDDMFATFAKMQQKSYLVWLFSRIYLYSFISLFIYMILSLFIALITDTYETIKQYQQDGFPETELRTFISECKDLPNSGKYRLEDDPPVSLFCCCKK
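Test system: TRPML3-YFP stable HEK293 cells. Doses: single point at 3 µM. Incubation: dye loading 1 h 37 °C then 30 min ambient, 125 s read. Signal: Fluo-8 calcium dye fluorescence, ex 470-495, em 515-575 nm. Measure: percent activation from peak-to-basal fluorescence ratio, scaled between DMSO and carbachol.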
TAAR1 ag conf: human TAAR1 agonists, retest of hits, confirmation, Fluo-8 calcium fluorescence, CHO RD-HGA16 cells | activation, % at 3 µM | scaled: DMSO 0%, maximal phenethylamine 100% | actives 82% (n = 2,400) | shares compounds with TAAR1 agonist | AID 651783, 2012;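 active = activation above a cutoff set at the run's mean compound activation plus 3 SD, cut at about 39% in these data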
Ga16 ag counter: nonselective calcium mobilization agonists, CHO-Ga16 cells, counter-screen for hTAAR1 agonist project, cell-based, fluorescence, CHO-Ga16 parental line; shares compounds with TAAR1 agonist; Fluo-8 calcium fluorescence; normalized to maximal ATP response, DMSO zero; activation, % at 3 µM; actives 50% (n = 2,400);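 active = activation above the run cutoff, the mean activation over all tested wells plus 3 SD, cut at about 12% in these data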
TAAR1 desens: TAAR1 desensitization by agonist hits, confirmation, counter-screen for TAAR1 agonist project, cell-based, fluorescence, tachyphylaxis; shares compounds with TAAR1 agonist; CHO RD-HGA16 hTAAR1, Fluo-8 calcium, beta-PEA response inhibition; inhibition, % at 3 µM; actives 46% (n = 2,400); AID 651951, 2012;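 active = inhibition above the run cutoff, the mean inhibition of all test compounds plus 3 SD, cut at about 49% in these data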;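 also: beta-PEA stimulus applied at its EC80; loss of beta-PEA calcium signal after compound pretreatment read as receptor desensitization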
Ga16 antag count: inhibition of ATP-evoked calcium response in CHO-Ga16 cells, counter-screen for TAAR1 agonist project, cell-based, fluorescence; shares compounds with TAAR1 agonist; CHO-Ga16 ATP-induced calcium, Fluo-8 fluorescence; inhibition, % at 3 µM; actives 39% (n = 2,400); AID 651952, 2012;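 active = inhibition above the plate's mean compound inhibition plus 3 SD, computed per plate, cut at about 22% in these data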
A number is an active result; i = inactive; nt = no result given.

SMILES	TAAR1 antag	TAAR1 agonist	zfTRPN1 agonist	LANA-H2B inh	GPR7 antagonist	TRPML3 ag	TAAR1 ag conf	Ga16 ag counter	TAAR1 desens	Ga16 antag count
CCOc1ccc(N2CC(C(=O)Nc3ccccn3)CC2=O)cc1 (centres undefined)	i	i	i	i	i	i	nt	nt	nt	nt
CC(C)N(C)c1ncnc2c1ncn2[C@H]1CN(CCc2ccccc2)C[C@@H](CO)O1	i	48	nt	nt	nt	nt	63	i	i	i
CC(C)c1ccc(NC(=O)[C@@H](C)NC(=O)[C@@H]2Cc3ccccc3CN2)cc1	i	77.6	nt	i	i	nt	i	12.4	i	i
C[C@H]1CN[C@@H](CCO)/C1=C\c1ccccc1	i	43.3	nt	nt	nt	nt	52.5	i	i	i
Cc1c(C(=O)OCCOc2ccccc2)[nH]c2c1C(=O)CCC2	i	i	i	i	i	i	nt	nt	nt	nt
NC(Cc1ccccc1)c1csc(Nc2nccc(C(F)(F)F)n2)n1 (centres undefined)	i	66.7	nt	nt	nt	nt	86.3	54.6	i	47.9
CC(OCC(O)CNCC1COc2ccccc2O1)c1ccc(Cl)cc1 (centres undefined)	i	i	i	i	i	i	nt	nt	nt	nt
COc1cc(CN2CCc3ccc(NC(=O)CCc4ccccc4OC)cc3C2)ccc1O	i	i	nt	i	i	nt	nt	nt	nt	nt
Cc1cc(C)c2c(c1)/C(=N/NC(=O)c1cc(C)oc1C)CCC2	i	81.8	i	i	i	i	i	i	i	i
O=C(NCC(c1ccco1)N1CCc2ccccc2C1)c1ccc(Cl)cc1 (centres undefined)	i	73.9	nt	i	nt	nt	38.1	i	i	i
CCCCCCCCN1C(=O)[C@H](CC(=O)NCCc2ccccc2OC)C[C@@]2(C(=O)OC)CC(C)(C)CC=C12	i	44	nt	nt	nt	nt	60	i	i	i
NNc1nc(Nc2ccc([N+](=O)[O-])cc2)nc(N2CCCCCC2)n1	i	i	nt	i	i	nt	nt	nt	nt	nt
CCCNNC(=O)C(O)(c1ccccc1)c1ccccc1	i	i	i	i	i	i	nt	nt	nt	nt
CCc1cccc(C)c1NC(=O)COC(=O)CSCc1ccccc1	i	i	nt	i	nt	nt	nt	nt	nt	nt
C[C@H]1CN[C@H](CCO)/C1=C\c1ccccc1	i	46.6	nt	nt	nt	nt	61.2	i	i	i
CCc1cccc(CC)c1NC(=O)CO/N=C(\C)c1cccs1	i	i	i	i	i	i	nt	nt	nt	nt
CCCC(C)c1oc(=O)cc(O)c1C (centres undefined)	i	i	nt	nt	nt	nt	nt	nt	nt	nt
O=C(Nc1ccc(N2CCCCC2)cc1)c1ccc(F)cc1	85	98	i	i	i	i	53	13	i	i
CN(C)C(CNC(=O)CSC(=S)N1CCCC1)c1ccccc1 (centres undefined)	i	i	nt	i	nt	nt	nt	nt	nt	nt
Cc1ccc(CCNC(=O)c2coc3nc4ccccc4nc23)cc1	i	70.1	i	i	i	i	i	i	i	23.1
